This note sets out measurements from ChEMBL document CHEMBL2062518, “Total synthesis and biological evaluation of transvalencin Z” (J Nat Prod, 2012).

The structures appear in SMILES notation.

This experiment has as its system Mycobacterium tuberculosis variant bovis BCG. The experiment is described as follows: Antimicrobial activity against Mycobacterium bovis BCG TMC1011 Pasteur ATCC 35734 after 24 to 48 hrs. It is filed as functional. The gist of the method: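 Streaked from frozen glycerol stock onto nutrient agar (1.5% agar), 37 °C, 24 h. Single colonies were grown in nutrient broth to OD600 1.0 and diluted to OD600 0.003. Cells were exposed to compound at varying concentrations from DMSO stocks (1% DMSO). Growth was read at 600 nm at 24 and 48 h, with 690 nm background subtracted and normalised to DMSO controls.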
For the compound `O=CNCCCC[C@H](NC(=O)[C@@H]1COC(c2ccccc2O)=N1)C(=O)O`, the MIC99 (as a rule, the lowest concentration that inhibits either 99% of growth or 99% of the strains tested, depending on the study) is greater than 100 µM.

Take `O=CNCCCC[C@@H](NC(=O)[C@H]1COC(c2ccccc2O)=N1)C(=O)O`: the MIC99 was greater than 100 µM.

For the compound `O=CNCCCC[C@@H](NC(=O)[C@@H]1COC(c2ccccc2O)=N1)C(=O)O`, the MIC99 was greater than 100 µM.

In turn, `O=CNCCCC[C@H](NC(=O)[C@H]1COC(c2ccccc2O)=N1)C(=O)O` displayed an MIC99 greater than 100 µM.
